In the library only some 3.6% were active in any assay of this set; here they are far more common.
EBNA-1 inh: EBNA-1 DNA-binding inhibitors, primary screen, biochemical, fluorescence polarization. AID 1950, 2009. 300,000 compounds, 0.34% hits. inhibition, % at 14.8 µM; in the data active means inhibition above about 28%
ZTA DNA inh: ZTA (EBV) inhibition in EBNA-1 counter-screen. ZTA-DNA binding, fluorescence polarization. AID 2234. inhibition, % at 11 µM. 320,000 compounds, 0.15% hits. P03206; in the data active means inhibition above about 33%
Target sequence (P03206 whole entry, looked up): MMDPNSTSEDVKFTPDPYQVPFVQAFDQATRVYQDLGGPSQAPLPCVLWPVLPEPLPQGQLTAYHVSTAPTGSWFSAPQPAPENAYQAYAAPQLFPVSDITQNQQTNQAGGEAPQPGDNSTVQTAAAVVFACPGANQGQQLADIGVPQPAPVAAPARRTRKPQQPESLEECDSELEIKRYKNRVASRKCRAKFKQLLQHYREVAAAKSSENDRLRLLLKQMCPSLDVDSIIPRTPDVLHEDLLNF
DNA FID counter: compounds displacing fluorescent DNA intercalator, primary screen, artefact control for HCV NS3 helicase inhibitor project, biochemical, FID fluorescence | DNA fluorescent intercalator displacement | inhibition, % at 7.9 µM | 290,000 compounds, 0.17% hits | AID 1845, 2009; in the data active means inhibition above about 37%;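 further: 0% = vehicle and 100% = reference compound; higher means more ethidium bromide displaced from hairpin DNA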
FGF22 binding: binders of human FGF22 protein, primary screen, FGF22 synaptogenesis inhibitor project, biophysical, thermal shift, single point; 340,000 compounds, 1.5% hits; AID 651658, 2012; activity (Tm shift, normalised), % at 9.99 µM; recombinant FGF22 thermal shift, SYPRO orange fluorescence; percent of sucrose octasulfate shift, DMSO zero;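 active means mean Tm shift, scaled 0 neutral to 100 positive control, at about 1.3% or above, every replicate too, limit read from the data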
Target sequence (Q9HCT0 whole entry, looked up): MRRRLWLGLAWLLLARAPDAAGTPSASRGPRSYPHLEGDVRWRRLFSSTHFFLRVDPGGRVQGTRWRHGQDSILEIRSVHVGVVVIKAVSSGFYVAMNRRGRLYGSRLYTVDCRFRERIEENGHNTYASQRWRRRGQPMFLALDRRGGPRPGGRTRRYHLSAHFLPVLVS
GRIN3A LBD mod: binders of NR3A ligand-binding domain, primary screen, biophysical, differential scanning fluorimetry, uHTS; Glutamate receptor ionotropic, NMDA 3A (GRIN3A) ligand-binding domain; Tm shift relative to glycine control, % at 25 µM; NR3A LBD differential scanning fluorimetry, Tm shift; 0% = protein alone, 100% = glycine-bound protein; 340,000 compounds, 2.5% hits;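 active means melting temperature shift of at least 10% of the positive control shift, at one fixed dose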
HCV NS3 hel inh: inhibitors of HCV NS3 helicase, primary screen, biochemical, Cy5 molecular beacon fluorescence. 290,000 compounds, 0.56% hits. inhibition, % at 10.9 µM. AID 1800, 2009. NS3 helicase DNA unwinding;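 active means inhibition above the mean of all tested compounds plus 3 SD, set per campaign, cut at about 35% in these data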;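 further: 0% = DMSO wells and 100% = thioflavine S control wells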
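test system = hepatitis C virus NS3 helicase domain fragment enzyme | reagent = annealed dual-labelled DNA beacon duplex, ATP-started | times = 1 h at 25 °C | detection = Cy5 fluorescence, 0 and 60 min reads | read-out basis = percent inhibition from t60/t0 fluorescence ratio | control set = DMSO and thioflavine S | replication = one well per compound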
The depositor's hits bear a star; . = no result shown.

SMILES | EBNA-1 inh | ZTA DNA inh | DNA FID counter | FGF22 binding | GRIN3A LBD mod | HCV NS3 hel inh
COc1ccc(Nc2nc(N)nc(CSc3nccn3C)n2)cc1 | -4 | -8 | 1 | 44* | -2 | 4
O=C(N/N=C/c1cccs1)c1cc(-c2cccc3ccccc23)n[nH]1 | 3 | -1 | -7 | 44* | 2 | -1
COCCCN=Cc1c(C)[nH]n(-c2ccc(Br)c(C)c2)c1=O | 6 | 5 | -15 | . | 66* | 1
CN(C)C(=O)c1cccc(-c2ccc3c(c2)[C@H]2[C@H](CCN2Cc2ccccc2F)[C@@H](CO)N3)c1 | . | . | . | 0 | . | .
Cc1ccc(OCc2nnc(N)s2)cc1 | -16 | -3 | -1 | 44* | -2 | 4
O=C(O)COc1ccccc1/C=N/NC(=O)/C(=C\c1ccc2c(c1)OCO2)NC(=O)c1ccccc1 | 4 | 12 | -36 | 0 | 191* | -5
COc1ccc2cc(/C=N/NC(=O)c3c(Cl)cnn3C)c(Cl)nc2c1 | -1 | -3 | -4 | . | -6 | -12
Cc1ccc(NC(=O)Cn2nnc(C(=O)NCc3cccs3)c2N)cc1F | -8 | 2 | -6 | 0 | 32* | 4
CC(C)Oc1ccc(/C=N/NC(=O)c2nnn(-c3nonc3N)c2CN(C)c2ccccc2)cc1 | -17 | -4 | -25 | 0 | 11* | -7
CCC(=O)N(C)C[C@@H]1Oc2ncc(-c3ccc(C#N)cc3)cc2C(=O)N([C@H](C)CO)C[C@@H]1C | . | . | . | 0 | . | .
COCC(=O)N(C)C[C@@H]1Oc2ncc(-c3ccc(C#N)cc3)cc2C(=O)N([C@H](C)CO)C[C@H]1C | . | . | . | 0 | . | .
Cc1csc(NC(=O)c2cc3c(s2)-c2ccccc2OC3)n1 | 12 | 9 | 3 | 0 | 10* | -5
C[C@H]1CN([C@@H](C)CO)S(=O)(=O)c2ccc(-c3ccc(F)cc3)cc2O[C@H]1CN(C)S(C)(=O)=O | . | . | . | 0 | . | .
O=C(Nc1cccc(F)c1)N[C@H]1CC[C@@H](CCNS(=O)(=O)c2cccc(Cl)c2)O[C@@H]1CO | . | . | . | 0 | . | .
N#Cc1ccc(S(=O)(=O)N2CCc3[nH]c4ccc(F)cc4c3C2)cc1 | 7 | 10 | 9 | 0 | 11* | -4
COc1cc(NC(=O)c2cccs2)cc(OC)c1 | 9 | -24 | 3 | . | 6 | -4
Cc1ccc(NC(=O)CN2C(=O)S/C(=C\c3cc(C)n(-c4ccc(C(=O)O)cc4)c3C)C2=O)cc1 | 10 | -5 | -20 | 44* | -14 | 0
C[C@@H]1CN([C@H](C)CO)C(=O)c2cc(C#Cc3cccnc3)cnc2O[C@H]1CN(C)C(=O)CC1CC1 | . | . | . | 0 | . | .
CC(Sc1nc2ccccc2s1)C(=O)Nc1ccc2c(c1)OCO2 (stereo not given) | 5 | 7 | -11 | . | 0 | 6
O=C1CNC(=S)N1c1nc(-c2ccccc2)cs1 | -7 | 0 | 0 | 0 | -4 | 0
COc1ccc(CN(C)C[C@H]2Oc3ccc(NS(=O)(=O)c4ccccc4)cc3CC(=O)N([C@@H](C)CO)C[C@H]2C)cc1 | . | . | . | 0 | . | .
CCOC(=O)C1Oc2ccccc2C(c2ccc(OC)cc2)=C1C(=O)OC (stereo not given) | . | . | . | 0 | 13* | .
C[C@H]1CN([C@@H](C)CO)C(=O)c2cc(NS(=O)(=O)c3cn(C)cn3)ccc2O[C@@H]1CN(C)C | . | . | . | 0 | . | .
Cc1ccc(-c2cc(C(=O)N3N=C(C(F)F)CC3(O)C(F)F)c3ccccc3n2)cc1C (stereo not given) | -2 | -12 | -6 | . | 35* | -7
CCOc1ncccc1C(=O)N1CCCSC1=Nc1ccc(C(C)=O)cc1 | -15 | -1 | -17 | 43* | -2 | 9
SMILES | EBNA-1 inh | ZTA DNA inh | DNA FID counter | FGF22 binding | GRIN3A LBD mod | HCV NS3 hel inh
COc1cccc(C#Cc2ccc([C@@H]3[C@H]4CN(C(=O)c5ccccc5)CC(=O)N4[C@H]3CO)cc2)c1 | . | . | . | -1 | . | .
Cc1ccccc1-c1ccc([C@H]2[C@@H](CO)N3CCCCN(C(=O)NC4CCCC4)C[C@H]23)cc1 | . | . | . | 0 | . | .
C=CCn1c(SCC(=O)NC2CCCC2)nc2sc(C)cc2c1=O | -9 | 0 | . | . | 21* | .
O=C(Cc1ccc(F)cc1)NC1CCSC1=O (stereo not given) | -2 | 12 | 2 | 43* | -1 | 20
COc1ccc(Nc2cc(C)c3cc([N+](=O)[O-])ccc3n2)cc1 | 4 | 8 | 11 | 0 | 28* | -22
CCOc1ccc(OCCn2nnc3ccccc3c2=O)cc1 | 0 | -18 | -12 | 44* | -3 | -2
O=C(CSc1nc2ccccc2s1)Nc1ccc2c(c1)OCO2 | -1 | 2 | -10 | 0 | 14* | 0
CN(C(=O)CS(=O)(=O)Cc1ccccc1Cl)c1ccccc1 | -4 | -1 | -5 | 43* | 5 | 0
CC(=O)Nc1ccc(NC(=O)CSc2nnc(CC(C)O)n2-c2ccccc2)cc1 (stereo not given) | 0 | -13 | -16 | 0 | 1 | 2
CC1CCN(Cc2nnnn2CCCC(=O)NC(c2ccccn2)C(F)(F)F)CC1 (stereo not given) | 0 | 5 | -24 | 0 | 12* | 1
O=C(N/N=C/c1cn(-c2ccccc2)nc1-c1cc2ccccc2o1)c1ccccc1Br | 17 | 15 | 0 | 0 | 5 | -6
CO[C@H](CN(C)C(=O)c1ccccc1F)[C@@H](C)CN([C@@H](C)CO)S(=O)(=O)c1ccccc1 | . | . | . | 0 | . | .
CC(=O)Cc1nsc(NC(=O)c2ccc(-c3cccc(Cl)c3)o2)n1 | -5 | 1 | -9 | 1.4* | -2 | -2
C/C(=N\NC(=O)c1cccc(S(=O)(=O)Nc2cccc(Cl)c2)c1)c1cccs1 | 0 | -19 | 1 | 0 | 14* | -1
COc1ccc(Nc2nc(C)c(-c3ccccc3)s2)cc1 | 11 | 18 | -2 | . | 8 | -28
O=C(C1=C[C@H](c2ccc(C(F)(F)F)cc2)C[C@H](OCCCCO)O1)N1CCCCCCC1 | . | . | . | 0 | . | .
Cc1cc2c(cc1S(=O)(=O)N1CCN(c3ccccc3)CC1)OCCN2C | -7 | 8 | -27 | 0 | -3 | -9
C[C@@H]1CN([C@@H](C)CO)S(=O)(=O)c2ccc(C#Cc3ccccc3)cc2O[C@@H]1CN(C)S(=O)(=O)c1cn(C)cn1 | . | . | . | 1 | . | .
O=C(/C=C/c1ccc(Br)cc1)c1ccc(NC(=O)c2ccco2)cc1 | 1 | 11 | 0 | . | 24* | 14
O=c1cc(-c2ccc(O)c(O)c2)oc2ccc3ccccc3c12 | . | . | . | . | 25* | .
C#CCOCCOCCOCCNc1nc(N2CCN(C(=O)CCCCCCCCCCNC(=O)[C@H](CCCCN)n3cc(CCO)nn3)CC2)nc(N2CCN(C(=O)CCCCCCCCCCNC(=O)[C@H](CCCCN)n3cc(CCCC(=O)O)nn3)CC2)n1 | 3 | 19 | . | 0 | -1 | .
